Columns and labels:
[1] = system: Candida albicans; experiment: Antifungal activity against Candida albicans ATCC 90028 at 1 ug/ml after 48 hrs relative to control; assay type: functional
Method in brief: (§1)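 Planktonic broth microdilution per M27-A3 in MOPS-buffered RPMI 1640 (pH 7.0), final inoculum 1.8×10^3 cells/mL, compounds 0.0313–16 µg/mL from 1600 µg/mL stocks in ethanol or DMSO. Incubated at 35°C without agitation; OD405 read at 18 and 48 h. % inhibition was derived from test, sterility (no inoculum) and solvent growth-control wells. Amphotericin B at 0.5 µg/mL served as the 100% control.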

[2] = system: Candida albicans; experiment: Antifungal activity against Candida albicans ATCC 90028 at 0.5 ug/ml after 18 hrs relative to control; assay type: functional; method in brief: as §1
[3] = system: Candida albicans; experiment: Antifungal activity against Candida albicans ATCC 90028 at 0.125 ug/ml after 18 hrs relative to control; assay type: functional; method in brief: as §1
[4] = system: Candida albicans; experiment: Antifungal activity against Candida albicans ATCC 90028 at 0.0625 ug/ml after 48 hrs relative to control; assay type: functional; method in brief: as §1
[5] = system: Candida albicans; experiment: Synergistic antifungal activity against Candida albicans ATCC 90028 at 80 ug/ml after 48 hrs in presence of 80 ug/ml fluconazol by checkerboard assay relative to control; assay type: functional; conditions: ATCC 90028, 48 h, read-out: GI
Method in brief: (§2)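 Checkerboard in C. albicans ATCC 90028, inoculum prepared per CLSI M27-A3 in RPMI. Fluconazole serially diluted 80-1.25 µg/mL across the plate against the partner compound at 80-1.25 µg/mL final. Incubated 48 h at 35°C. Metabolic activity read by XTT reduction at 475 nm (660 nm reference), given as % of the untreated growth control.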

[6] = system: Candida albicans; experiment: Synergistic antifungal activity against Candida albicans ATCC 90028 at 80 ug/ml after 48 hrs in presence of 40 ug/ml fluconazol by checkerboard assay relative to control; assay type: functional; method in brief: as §2
[7] = system: Candida albicans; experiment: Synergistic antifungal activity against Candida albicans ATCC 90028 at 80 ug/ml after 48 hrs in presence of 20 ug/ml fluconazol by checkerboard assay relative to control; assay type: functional; method in brief: as §2
[8] = system: Candida albicans; experiment: Synergistic antifungal activity against Candida albicans ATCC 90028 at 40 ug/ml after 48 hrs in presence of 20 ug/ml fluconazol by checkerboard assay relative to control; assay type: functional; method in brief: as §2
[9] = system: Candida albicans; experiment: Synergistic antifungal activity against Candida albicans ATCC 90028 at 40 ug/ml after 48 hrs in presence of 1.25 ug/ml fluconazol by checkerboard assay relative to control; assay type: functional; method in brief: as §2
[10] = system: Candida albicans; experiment: Synergistic antifungal activity against Candida albicans ATCC 90028 at 10 ug/ml after 48 hrs in presence of 20 ug/ml fluconazol by checkerboard assay relative to control; assay type: functional
Method in brief: (§3)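 Checkerboard per M27-A3 against ATCC 90028: fluconazole at 80–1.25 µg/mL horizontally and partner compound at 80–1.25 µg/mL vertically, 100 µL yeast inoculum per well, 35°C for 48 h. After 48 h, metabolic activity was measured by XTT reduction at 475 nm (660 nm reference) relative to untreated growth control. FIC index is the sum of the FICs; <1 was defined as synergism and >1 as antagonism.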

[11] = system: Candida albicans; experiment: Synergistic antifungal activity against Candida albicans ATCC 90028 at 5 ug/ml after 48 hrs in presence of 80 ug/ml fluconazol by checkerboard assay relative to control; assay type: functional; method in brief: as §2
[12] = system: Candida albicans; experiment: Synergistic antifungal activity against Candida albicans ATCC 90028 at 5 ug/ml after 48 hrs in presence of 10 ug/ml fluconazol by checkerboard assay relative to control; assay type: functional; method in brief: as §2
[13] = system: Candida albicans; experiment: Synergistic antifungal activity against Candida albicans ATCC 90028 at 2.5 ug/ml after 48 hrs in presence of 40 ug/ml fluconazol by checkerboard assay relative to control; assay type: functional
Method in brief: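 Checkerboard microdilution (M27-A3) on C. albicans ATCC 90028 in RPMI 1640: fluconazole (80-1.25 µg/mL) crossed with tetrazole (80-1.25 µg/mL final), incubated at 35°C for 48 h. Growth by OD405 at 18 and 48 h, endpoint taken as 100% inhibition. FIC index = sum of the two agents' FICs; <1 synergism, >1 antagonism.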

[14] = system: Candida albicans; experiment: Synergistic antifungal activity against Candida albicans ATCC 90028 at 1.25 ug/ml after 48 hrs in presence of 40 ug/ml fluconazol by checkerboard assay relative to control; assay type: functional; method in brief: as §3
[15] = system: Candida albicans; experiment: Antifungal activity against Candida albicans ATCC 90028 assessed as inhibition of metabolic activity at 5 ug/ml after 48 hrs in presence of 80 ug/ml fluconazol by XTT assay relative to control; assay type: functional; conditions: values are per cent of control
Method in brief: (§4)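 Checkerboard against strain ATCC 90028, inoculum per M27-A3: fluconazole 80-1.25 µg/mL on one axis, tetrazole 80-1.25 µg/mL on the other. Plates at 35°C for 48 h, then XTT metabolic reduction read at 475 nm (660 nm reference). Activity is the drop in mean absorbance against untreated growth control. FICs and their summed FIC index are taken at 50% reduction in metabolic activity.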

[16] = system: Candida albicans; experiment: Antifungal activity against Candida albicans ATCC 90028 assessed as inhibition of metabolic activity at 5 ug/ml after 48 hrs in presence of 40 ug/ml fluconazol by XTT assay relative to control; assay type: functional; conditions: values are per cent of control; method in brief: as §4
[17] = system: Candida albicans; experiment: Antifungal activity against Candida albicans ATCC 90028 assessed as inhibition of metabolic activity at 2.5 ug/ml after 48 hrs in presence of 40 ug/ml fluconazol by XTT assay relative to control; assay type: functional; conditions: values are per cent of control
Method in brief: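 C. albicans ATCC 90028 in checkerboard: fluconazole serial dilutions (80-1.25 µg/mL) crossed with tetrazole (80-1.25 µg/mL final), M27-A3 inoculum in RPMI 1640, 35°C for 48 h. Metabolic activity measured by XTT reduction, read at 475 nm (660 nm reference). Activity expressed relative to untreated growth control absorbance.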

[18] = system: Candida albicans; experiment: Antifungal activity against Candida albicans ATCC 90028 assessed as inhibition of metabolic activity at 1.25 ug/ml after 48 hrs in presence of 40 ug/ml fluconazol by XTT assay relative to control; assay type: functional; conditions: values are per cent of control; method in brief: as §4
[19] = system: Candida albicans; experiment: Antifungal activity against Candida albicans ATCC 90028 assessed as inhibition of metabolic activity at 1.25 ug/ml after 48 hrs in presence of 5 ug/ml fluconazol by XTT assay relative to control; assay type: functional; conditions: values are per cent of control; method in brief: as §4
[20] = system: Candida albicans; experiment: Antifungal activity against Candida albicans ATCC 90028 assessed as metabolic activity at 80 ug/ml after 48 hrs in presence of 10 ug/ml fluconazol by XTT assay relative to control
[21] = system: Candida albicans; experiment: Antifungal activity against Candida albicans ATCC 90028 assessed as metabolic activity at 40 ug/ml after 48 hrs in presence of 10 ug/ml fluconazol by XTT assay relative to control
[22] = system: Candida albicans; experiment: Antifungal activity against Candida albicans ATCC 90028 assessed as metabolic activity at 20 ug/ml after 48 hrs in presence of 1.25 ug/ml fluconazol by XTT assay relative to control

| Compound | Activity [1] | Activity [2] | Activity [3] | Activity [4] | inhibition of growth at 80 µg/mL [5] | growth inhibition (GI) [6] | growth inhibition (GI) [7] | growth inhibition (GI) [8] | growth inhibition (GI) [9] | growth inhibition (GI) [10] | growth inhibition (GI) [11] | growth inhibition (GI) [12] | growth inhibition (GI) [13] | growth inhibition (GI) [14] | residual activity [15] | residual activity [16] | residual activity [17] | residual activity [18] | residual activity [19] | Metabolic activity [20] | other results |
| --- | --- | --- | --- | --- | --- | --- | --- | --- | --- | --- | --- | --- | --- | --- | --- | --- | --- | --- | --- | --- | --- |
| Cc1ccc(-c2nnn(CCCN3CCOCC3)n2)cc1 | 96.58% | 98.99% | 99.57% | 99.03% | 99.5% | 99.21% | 99.71% | 99.55% | 99.57% | 98.99% | 99.47% | 98.8% | 98.91% | 99.36% | 88.19% | 100% | 100% | 100% | 100% | 11.87% | Metabolic activity [21]: 28.26%; Metabolic activity [22]: 76.07% |
| ClCCCn1nnnc1-c1ccccc1Cl | 98.22% | 98.4% | 100% | 99.34% | 99.8% | 99.79% | 99.74% | 99.53% | 99.93% | 99.61% | 99.34% | 99.66% | 99.32% | 99.16% | 77.27% | 86.34% | 97.62% | 81.57% | 100% | 73.98% | Metabolic activity [21]: 70.86%; Metabolic activity [22]: 0% |
| CCOC(=O)CCn1nnc(-c2ccccc2)n1 | 97.51% | 98.97% | 99.13% | 99.12% | 99.6% | 99.34% | 99.59% | 99.54% | 99.56% | 99.46% | 99.61% | 99.57% | 99.46% | 99.46% | 71.92% | 94.92% | 92.82% | 86.85% | 100% | 52.64% | Metabolic activity [21]: 56.45%; Metabolic activity [22]: 90.68% |
